Results published in ChEMBL document CHEMBL4393694, “A multifunctional therapeutic approach: Synthesis, biological evaluation, crystal structure and molecular docking of diversified 1H-pyrazolo[3,4-b]pyridine derivatives against Alzheimer's disease” (Eur J Med Chem, 2019).
The source made the active and inactive calls. No cut-off for these calls is given here.

Columns and labels:
[1] = Antioxidant activity assessed as AAPH-induced radical scavenging activity by measuring trolox equivalents for oxygen radical absorbance capacity measured up to 80 mins by ORAC-FL assay; assay type: functional
Method in brief: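 Fluorescein (70 nM final) with test compound at eight concentrations (1–8 μM) in 75 mM phosphate buffer pH 7.4, preincubated 15 min at 37 °C. AAPH (12 mM final) then added and fluorescence read (ex 485/em 520 nm) for 80 min. Net AUC over blank regressed against concentration and converted to Trolox equivalents by standard curve (Trolox = 1). At least three runs.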

Cholinesterase = Cholinesterase (Equus caballus, UniProt P81908); assay: Inhibition of equine serum BuChE using butyrylthiocholine iodide as substrate pretreated for 5 mins followed by substrate addition measured after 5 mins by Ellman's method
Sequence of Cholinesterase (P81908 whole entry): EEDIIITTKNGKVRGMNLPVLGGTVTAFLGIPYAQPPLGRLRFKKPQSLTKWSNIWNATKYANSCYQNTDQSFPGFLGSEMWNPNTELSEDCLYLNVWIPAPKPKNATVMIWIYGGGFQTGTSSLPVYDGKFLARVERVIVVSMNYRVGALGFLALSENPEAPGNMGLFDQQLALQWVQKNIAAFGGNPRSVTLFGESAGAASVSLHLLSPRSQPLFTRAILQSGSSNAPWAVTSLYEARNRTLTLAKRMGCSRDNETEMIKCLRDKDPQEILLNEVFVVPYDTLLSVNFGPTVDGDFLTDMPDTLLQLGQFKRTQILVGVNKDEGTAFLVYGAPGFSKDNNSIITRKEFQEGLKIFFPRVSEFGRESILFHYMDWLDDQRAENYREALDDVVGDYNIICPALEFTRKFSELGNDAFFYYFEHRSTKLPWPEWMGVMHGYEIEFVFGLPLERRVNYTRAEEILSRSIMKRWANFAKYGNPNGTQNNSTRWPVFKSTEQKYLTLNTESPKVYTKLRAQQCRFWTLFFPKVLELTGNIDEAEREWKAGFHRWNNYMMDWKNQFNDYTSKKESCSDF
Method in brief: (§1)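 Ellman assay in phosphate buffer pH 8.0. AChE (0.22 U/mL) or BuChE (0.06 U/mL) preincubated 5 min with inhibitor (0.01–100 μM final). DTNB then added, and the reaction started with ATC or BTC (0.075 M solution). IC50 reported as mean ± SD. Selectivity is IC50(BuChE)/IC50(AChE).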

[2] = target: T1, Amyloid-beta precursor protein (Homo sapiens, UniProt P05067); assay: Inhibition of self-mediated amyloid beta (1 to 42) (unknown origin) aggregation at 25 uM incubated for 48 hrs by thioflavin-T fluorescence assay relative to control
T1 sequence (P05067 whole entry): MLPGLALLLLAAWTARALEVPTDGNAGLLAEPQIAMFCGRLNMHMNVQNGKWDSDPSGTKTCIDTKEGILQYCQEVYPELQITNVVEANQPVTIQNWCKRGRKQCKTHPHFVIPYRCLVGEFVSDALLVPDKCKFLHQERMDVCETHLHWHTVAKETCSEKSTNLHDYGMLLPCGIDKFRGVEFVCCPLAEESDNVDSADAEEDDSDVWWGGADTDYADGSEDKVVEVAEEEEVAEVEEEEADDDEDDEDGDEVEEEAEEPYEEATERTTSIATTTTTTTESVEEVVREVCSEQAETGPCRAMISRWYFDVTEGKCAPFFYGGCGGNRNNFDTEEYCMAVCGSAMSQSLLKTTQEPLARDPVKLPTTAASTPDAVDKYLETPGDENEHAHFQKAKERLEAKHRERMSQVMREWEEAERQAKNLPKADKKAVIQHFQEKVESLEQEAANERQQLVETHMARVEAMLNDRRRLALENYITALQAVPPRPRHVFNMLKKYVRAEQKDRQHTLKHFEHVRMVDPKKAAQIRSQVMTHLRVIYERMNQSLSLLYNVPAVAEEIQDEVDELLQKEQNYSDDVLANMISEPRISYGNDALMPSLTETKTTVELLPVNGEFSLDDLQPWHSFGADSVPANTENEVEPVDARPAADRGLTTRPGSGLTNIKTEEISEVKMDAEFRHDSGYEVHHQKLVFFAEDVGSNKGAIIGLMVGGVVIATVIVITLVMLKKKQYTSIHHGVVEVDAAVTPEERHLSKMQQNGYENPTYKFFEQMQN
Method in brief: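 HFIP-pretreated Aβ1-42 taken up in DMSO (5 mM stock), diluted in 50 mM phosphate pH 7.4 (100 μM final). Incubated 48 h at 37 °C with or without compound at 25 μM. Samples diluted to 200 μl with 50 mM glycine-NaOH pH 8.0 and read by ThT fluorescence. Percent inhibition reported as mean ± SD.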

[3] = Selectivity index, ratio of IC50 for equine serum BChE to IC50 for electric eel AChE
Method in brief: as §1, with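 “solution). Absorbance read at 412 nm, 25 °C, 5 min after substrate.” for “solution).”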

Acetylcholinesterase = Acetylcholinesterase (Electrophorus electricus, UniProt O42275); assay: Inhibition of electric eel AChE using acetylthiocholine iodide as substrate preincubated for 5 mins followed by substrate addition measured after 5 mins by Ellman's method
Sequence of Acetylcholinesterase (O42275 whole entry): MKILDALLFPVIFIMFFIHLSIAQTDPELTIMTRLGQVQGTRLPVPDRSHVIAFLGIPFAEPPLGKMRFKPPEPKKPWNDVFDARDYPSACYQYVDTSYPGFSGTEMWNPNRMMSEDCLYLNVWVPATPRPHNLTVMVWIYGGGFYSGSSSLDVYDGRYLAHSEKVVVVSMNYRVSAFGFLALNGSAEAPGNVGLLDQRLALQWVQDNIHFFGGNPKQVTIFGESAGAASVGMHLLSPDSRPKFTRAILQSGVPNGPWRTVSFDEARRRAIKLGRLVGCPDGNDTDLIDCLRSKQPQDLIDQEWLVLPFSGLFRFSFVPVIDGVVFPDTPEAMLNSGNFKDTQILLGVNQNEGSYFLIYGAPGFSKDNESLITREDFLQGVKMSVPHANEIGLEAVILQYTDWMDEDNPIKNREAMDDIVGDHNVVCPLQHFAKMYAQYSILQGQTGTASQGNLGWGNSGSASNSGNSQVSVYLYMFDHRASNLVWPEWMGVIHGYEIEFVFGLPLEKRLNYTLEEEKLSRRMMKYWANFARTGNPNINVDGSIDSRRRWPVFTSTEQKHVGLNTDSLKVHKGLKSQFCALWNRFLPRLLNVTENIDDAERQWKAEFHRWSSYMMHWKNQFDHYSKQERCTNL

[4] = target: T1, Amyloid-beta precursor protein; assay: Disaggregation of self-induced amyloid beta (1 to 42) (unknown origin) preformed fibrils measured after 24 hrs by ThT fluorescence assay relative to control
Method in brief: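 HFIP-pretreated Aβ1-42 taken up in DMSO (5 mM stock), diluted in 50 mM phosphate pH 7.4 (100 μM final). Peptide incubated 48 h at 37 °C, then compound or buffer added and incubated a further 24 h at 37 °C. Samples diluted to 200 μl with 50 mM glycine-NaOH pH 8.0 and read by ThT fluorescence. Peptide-free blanks run in parallel.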

[5] = target: T1, Amyloid-beta precursor protein; assay: Inhibition of self-mediated amyloid beta (1 to 42) (unknown origin) aggregation at 20 uM incubated for 48 hrs by thioflavin-T fluorescence assay relative to control
Method in brief: (§2)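 HFIP-pretreated Aβ1-42 from a DMSO stock was diluted in phosphate buffer (50 mM, pH 7.4). Peptide was incubated with or without inhibitor at 10, 15, 20 or 25 μM for 48 h at 37 °C. Samples were diluted to 200 μL with glycine–NaOH (50 mM, pH 8.0) and fibrils read by ThT fluorescence. Blanks lacking Aβ were run. IC50 was derived from the four concentrations.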

[6] = target: T1, Amyloid-beta precursor protein; assay: Inhibition of self-mediated amyloid beta (1 to 42) (unknown origin) aggregation at 15 uM incubated for 48 hrs by thioflavin-T fluorescence assay relative to control; method in brief: as §2
[7] = target: T1, Amyloid-beta precursor protein; assay: Inhibition of self-mediated amyloid beta (1 to 42) (unknown origin) aggregation at 10 uM incubated for 48 hrs by thioflavin-T fluorescence assay relative to control; method in brief: as §2
[8] = Metal chelating activity assessed as compound-Cu2+ complex formation at 30 uM after 30 mins by UV-visible spectrophotometric analysis
Method in brief: (§3)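 UV absorption spectra (200–500 nm) were recorded over 30 min for compound (30 μM final) alone or with CuSO4 or FeSO4 (30 μM final). The medium was 20% (v/v) ethanol/buffer: 150 mM NaCl, 20 mM HEPES, pH 7.4.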

[9] = Metal chelating activity assessed as compound-Fe2+ complex formation at 30 uM after 30 mins by UV-visible spectrophotometric analysis; method in brief: as §3
[10] = target: T1, Amyloid-beta precursor protein; assay: Inhibition of self-mediated amyloid beta (1 to 42) (unknown origin) aggregation incubated for 48 hrs by thioflavin-T fluorescence assay; method in brief: as §2
[11] = Inhibition of Cu2+ induced amyloid beta (1 to 42) aggregation assessed as fluorescence intensity at 25 uM incubated for 24 hrs by Thioflavin T based fluorometric assay (reference value: 606.64 +/- 36.11 a.u.)
[12] = Inhibition of Cu2+ induced amyloid beta (1 to 42) aggregation at 25 uM incubated for 24 hrs by Thioflavin T based fluorometric assay relative to control
Method in brief: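 Aβ1-42 was pretreated with HFIP, dried to a film, and held as a 5 mM DMSO stock. It was diluted in HEPES pH 6.6 with 150 μM NaCl, then incubated at 100 μM final with or without Cu2+ (100 μM final) for 48 h at 37 °C. Compounds were added at 25 μM final for 24 h at 37 °C. Samples (20 μL) were diluted to 200 μL glycine–NaOH (50 mM, pH 8.0) containing 5 μM ThT before reading fluorescence.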

[13] = target: T1, Amyloid-beta precursor protein; assay: Inhibition of self-mediated amyloid beta (1 to 42) (unknown origin) fibril formation assessed as appearance of sparse fibrils at 25 uM after 48 hrs by transmission electron microscopic analysis
[14] = target: Acetylcholinesterase (Electrophorus electricus) (UniProt O42275); assay: Mixed-type inhibition of electric eel AChE assessed as decreased Vmax with higher Km using varying levels of acetylthiocholine iodide as substrate pretreated for 5 mins followed by substrate addition by Lineweaver-Burk plot analysis
Sequence of Acetylcholinesterase (Electrophorus electricus) (O42275 24-633 limits assumed): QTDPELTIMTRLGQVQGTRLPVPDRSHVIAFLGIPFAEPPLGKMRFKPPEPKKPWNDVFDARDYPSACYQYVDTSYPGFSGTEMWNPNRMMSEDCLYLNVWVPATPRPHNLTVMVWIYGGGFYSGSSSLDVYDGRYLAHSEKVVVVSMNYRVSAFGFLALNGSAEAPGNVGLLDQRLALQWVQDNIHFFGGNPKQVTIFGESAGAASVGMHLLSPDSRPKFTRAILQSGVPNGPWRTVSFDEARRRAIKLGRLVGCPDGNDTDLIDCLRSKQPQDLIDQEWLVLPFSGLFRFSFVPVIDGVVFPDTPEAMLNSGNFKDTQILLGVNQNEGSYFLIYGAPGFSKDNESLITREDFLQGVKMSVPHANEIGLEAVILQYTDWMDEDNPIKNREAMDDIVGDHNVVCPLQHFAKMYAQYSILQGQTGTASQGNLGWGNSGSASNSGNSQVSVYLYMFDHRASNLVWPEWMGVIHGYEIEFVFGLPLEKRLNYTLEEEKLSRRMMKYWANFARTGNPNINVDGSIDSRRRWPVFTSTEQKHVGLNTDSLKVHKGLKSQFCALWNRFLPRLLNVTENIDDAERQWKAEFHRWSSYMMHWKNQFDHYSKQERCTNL
Method in brief: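 AChE kinetics by Ellman's method, with substrate varied at comparatively low concentrations. Inhibitor tested at 10, 20 and 40 nM. Inhibition type assigned from Lineweaver–Burk plots of 1/velocity versus 1/substrate.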

## O=C(CN1CCN(c2ccnc3cc(Cl)ccc23)CC1)Nc1n[nH]c2ncccc12
[1]
  Activity: 0.286 µMequiv/µM
Cholinesterase
  IC50: > 100 µM
[2]
  inhibition: 23.6%
[3]
  Ratio IC50: > 8330
Acetylcholinesterase
  IC50: 0.012 µM

## O=C(CN1CCOCC1)Nc1n[nH]c2ncccc12
[1]
  Activity: 0.192 µMequiv/µM
Cholinesterase
  IC50: > 100 µM
[2]
  inhibition: 74.6%
[3]
  Ratio IC50: > 885
[4]
  Activity: 47.4%
Acetylcholinesterase
  IC50: 0.113 µM

## Cc1cc(N2CCN(CC(=O)Nc3n[nH]c4ncccc34)CC2)n2ncnc2n1
[1]
  Activity: 0.216 µMequiv/µM
Cholinesterase
  IC50: > 100 µM
[2]
  inhibition: 43.4%
[3]
  Ratio IC50: > 4550
Acetylcholinesterase
  IC50: 0.022 µM

## O=C(CN1CCCCC1)Nc1n[nH]c2ncccc12
[1]
  Activity: 0.65 µMequiv/µM
Cholinesterase
  IC50: > 100 µM
[2]
  inhibition: 50.6%
[3]
  Ratio IC50: > 20800
Acetylcholinesterase
  IC50: 0.0048 µM

## N#Cc1cccnc1N1CCN(CC(=O)Nc2n[nH]c3ncccc23)CC1
[1]
  Activity: 0.163 µMequiv/µM
Cholinesterase
  IC50: > 100 µM
[2]
  inhibition: 40%
Acetylcholinesterase
  IC50: > 100 µM

## CCOC(=O)c1cnc2ccccc2c1N1CCN(CC(=O)Nc2n[nH]c3ncccc23)CC1
[5]
  inhibition: 84.1%
[6]
  inhibition: 43.8%
[1]
  Activity: 0.274 µMequiv/µM
[7]
  inhibition: 28.6%
[8]
  Activity: Active
Cholinesterase
  IC50: > 100 µM
[2]
  inhibition: 81.7%
[9]
  Activity: Active
[4]
  Activity: 61.6%
Acetylcholinesterase
  IC50: > 100 µM
[10]
  IC50: 15.7 µM
[11]
  Flu intensity: 261 a.u.
[12]
  inhibition: 57%
[13]
  inhibition: Active

## CCOC(=O)c1cnc2ccc(C)cc2c1N1CCN(CC(=O)Nc2n[nH]c3ncccc23)CC1
[1]
  Activity: 0.271 µMequiv/µM
Cholinesterase
  IC50: > 100 µM
[2]
  inhibition: 69.3%
[4]
  Activity: 52.1%
Acetylcholinesterase
  IC50: > 100 µM

## O=C(CN1CCN(CC(=O)Nc2n[nH]c3ncccc23)CC1)Nc1n[nH]c2ncccc12
[5]
  inhibition: 58%
[6]
  inhibition: 39.9%
[1]
  Activity: 0.283 µMequiv/µM
[7]
  inhibition: 3.9%
[14]
  inhibition: Active
[8]
  Activity: Active
Cholinesterase
  IC50: > 100 µM
[2]
  inhibition: 79.5%
[3]
  Ratio IC50: > 2220
[9]
  Activity: Active
[4]
  Activity: 53.8%
Acetylcholinesterase
  IC50: 0.045 µM
[10]
  IC50: 17.9 µM
[11]
  Flu intensity: 250 a.u.
[12]
  inhibition: 58.8%
[13]
  inhibition: Active

## CN1CCN(CC(=O)Nc2n[nH]c3ncccc23)CC1
[1]
  Activity: 0.362 µMequiv/µM
Cholinesterase
  IC50: > 100 µM
[2]
  inhibition: 50.9%
[3]
  Ratio IC50: > 20400
Acetylcholinesterase
  IC50: 0.0049 µM

## COc1cc(/C=C/C(=O)CC(=O)/C=C/c2ccc(O)c(OC)c2)ccc1O
[11]
  Flu intensity: 333 a.u.
[12]
  inhibition: 45.2%
[13]
  inhibition: Active
